A selection: hits, their analogues and other compounds. The true share with any hit is near 4.2%.
SENP1 FRET inh: SENP1 (human) catalytic domain inhibition. Q9P0U3. recombinant SENP1 catalytic domain, CyPet-SUMO1-YPet FRET cleavage. inhibition, % at 10 µM. 360,000 tested, 0.21% active. AID 624204;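 active = inhibition at least 30% at 10 µM, raw YFP signal under a set limit, fluorescence ratio 0.5 to 1.5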;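 note: 0% = enzyme with DMSO and 100% = no enzyme wells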
Target sequence (Q9P0U3 419-644 limits assumed): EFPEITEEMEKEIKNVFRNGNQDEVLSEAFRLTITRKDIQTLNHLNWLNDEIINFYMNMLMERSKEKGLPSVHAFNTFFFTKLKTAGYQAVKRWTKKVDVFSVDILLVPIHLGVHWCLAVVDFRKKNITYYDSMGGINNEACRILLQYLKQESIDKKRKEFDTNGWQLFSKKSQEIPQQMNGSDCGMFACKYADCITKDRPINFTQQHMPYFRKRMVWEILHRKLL
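system = hSENP1 catalytic domain, recombinant | reagent = SFCypet-SUMO1-SFYpet substrate at 25 nM | doses = one dose per compound, 10 µM, 0.5% DMSO | incubation = enzyme reaction for 50 min at room temperature, dark | measured by = FRET, CFP and YFP emission | controls = no-enzyme low, enzyme-DMSO high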
AHR act: activates the human aryl hydrocarbon receptor; 320,000 tested, 2.5% active; activation, % at 5 µM; AHR-responsive luciferase reporter cells, luminescence; P35869; in the data active = activation above about 47%;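 note: 0% = vehicle wells and 100% = reference agonist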
CTSL1 counter: cathepsin L1 inhibition, PFM18AAP counter-screen; recombinant F. hepatica cathepsin L1, Z-Leu-Arg-MCA fluorescence; 300,000 tested, 0.49% active; AID 1906; inhibition, % at 5.96 µM;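 active = inhibition above the mean of all tested compounds plus 3 SD, set per screening campaign, cut at about 17% in these data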;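 note: 0% = plate median of test compound wells and 100% = 1 µM Z-Phe-Ala-diazomethylketone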
HDAC3 inhib: human HDAC3 inhibition; 320,000 tested, 0.15% active; inhibition, % at 8.3 µM; AID 2718; O15379; recombinant HDAC3, fluorogenic peptide/trypsin coupled, fluorescence; in the data active = inhibition above about 26%, passing the limit was not always enough; inconclusive = no clear call, values can overlap the other calls
Target sequence (O15379 whole entry, looked up): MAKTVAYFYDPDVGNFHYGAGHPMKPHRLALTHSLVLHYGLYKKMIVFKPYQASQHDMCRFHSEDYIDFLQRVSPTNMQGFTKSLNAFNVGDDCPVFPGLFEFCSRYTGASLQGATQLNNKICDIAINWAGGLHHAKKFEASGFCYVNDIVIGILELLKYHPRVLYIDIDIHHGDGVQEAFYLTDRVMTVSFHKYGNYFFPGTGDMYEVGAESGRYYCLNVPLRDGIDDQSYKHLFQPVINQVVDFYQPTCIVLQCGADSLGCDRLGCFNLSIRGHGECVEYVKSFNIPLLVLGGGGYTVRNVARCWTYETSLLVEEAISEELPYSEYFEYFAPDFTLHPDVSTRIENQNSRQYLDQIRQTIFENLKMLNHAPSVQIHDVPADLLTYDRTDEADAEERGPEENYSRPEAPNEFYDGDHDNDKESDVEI
FXN GAA850 act: activators of GAA850 frataxin (FXN) promoter; HEK293 lucGAA850 FXN promoter luciferase reporter, 24 h; percent of 10 µM SAHA response; activation, % at 6 µM; 360,000 tested, 0.56% active;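 active = activation above the average of all compounds screened plus 3 SD, cutoff fixed separately per campaign, cut at about 7.5% in these data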;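 note: 0% = DMSO wells and 100% = 10 µM SAHA wells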
M18AAP inhibitor: PfM18AAP enzyme inhibition | AID 1822 | recombinant PfM18AAP, H-Glu-NHMec fluorogenic cleavage | 290,000 tested, 1.2% active | inhibition, % at 7.35 µM;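 active = inhibition above the campaign mean inhibition over all tested compounds plus 3 SD, cut at about 28% in these data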;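 note: 0% = plate median of test compound wells and 100% = 2 mM ZnCl2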
AHR act cf: human AHR activation, confirmation | shares compounds with AHR act | AID 2845 | activation, % at 9 µM | 2,300 tested, 87% active | human cells, AHR-responsive luciferase reporter, luminescence; in the data active = activation above about 49%;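 note: HepG2 hepatoma cells carrying a DRE-driven firefly luciferase reporter; 0% = vehicle wells and 100% = reference agonist wells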
PXR counter: activates human PXR in AHR activator counter-screen | shares compounds with AHR act | cell-based PXR reporter, luciferase luminescence | activation, % at 11.6 µM | 2,300 tested, 88% active | AID 434939; in the data active = activation above about 11%;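 note: human hepatoma DPX-2 cells expressing full-length human PXR; 0% = DMSO and 100% = reference agonist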
* hit, by the source's call; ? = inconclusive; . = no result given.

SMILES	SENP1 FRET inh	AHR act	CTSL1 counter	HDAC3 inhib	FXN GAA850 act	M18AAP inhibitor	AHR act cf	PXR counter
COc1cc(OC)cc(C(=O)N[C@H](C(=O)NCc2ccco2)C(C)C)c1	-1.3	0.4	8.0	2.1	2.0	2.9	.	.
C/C(=N\Nc1cc(C)nc(-c2ccccc2O)n1)c1ccccc1O	-0.2	23.8	-3.1	.	0.4	10.9	.	.
COc1ccccc1NCC(=O)N/N=C(\C)c1ccc(Br)s1	5.9	36.9	-1.1	-7.8	0.9	4.4	.	.
COc1ccccc1C(=O)NC(=S)/C=C1/N(C)c2ccccc2C1(C)C	-20.6	81.4*	18.6*	.	-1.9	1.2	33.2	100.4*
Cc1cccc2c1NC(=O)/C2=C\C(=O)c1cccs1	-0.6	84.2*	0.2	-1.8	2.7	15.8	112.8*	116.5*
CCc1nc2ccccc2c(C(=O)OCc2nc3ccccc3c(=O)[nH]2)c1C	-6.6	117.9*	.	-1.2	-2.5	.	86.5*	53.6*
COc1ccccc1OCCn1cc(/C=N/NC(=O)c2ccncc2)c2ccccc21	-0.6	29.8	3.4	9.0	1.6	2.1	.	.
CC1(C)NC(=O)N(CC(=O)OCC(=O)c2ccc(Cl)s2)C1=O	2.1	0.6	.	-5.6	-0.4	.	.	.
COc1ccc(NC(=O)c2ccc3nc[nH]c3c2)cc1	1.3	80.2*	-3.1	3.8	3.3	-8.4	78.7*	18.6*
Fc1ccccc1-c1ccc(/C=N/Nc2nc3ccccc3[nH]2)o1	-22.2	84.2*	-1.6	-0.3	6.8	8.5	77.8*	10.7*
O=C(NC(=S)Nc1ccccc1O)c1ccccc1Cl	1.0	89.0*	3.2	3.0	2.8	0.2	127.5*	20.9*
CCN(CC)S(=O)(=O)c1cccc(C(=O)NC(C)C(c2cccs2)N2CCCC2)c1 (centres undefined)	-3.8	-2.9	-5.6	-2.3	0.0	3.5	.	.
COc1cc(NC(=O)C/C(C)=N/NC(=O)C(=O)NCCO)c(OC)cc1Cl	0.8	81.5*	2.6	1.4	2.1	8.2	14.2	10.7*
COC1=C(c2ccccc2)C(=O)c2ccccc2C1=O	13.0	15.0	13.3	13.4	-2.0	12.1	.	.
Oc1c(Br)cc(CNC2CCCCC2)cc1Br	0.7	.	.	.	1.0	.	.	.
CCn1ncc(Br)c1C(=O)Nc1ccc(Cl)cn1	1.8	104.6*	-2.4	-3.2	0.5	2.5	115.0*	44.7*
CCC(=O)N(C)C[C@H]1Oc2ncc(C#Cc3cccnc3)cc2C(=O)N([C@@H](C)CO)C[C@@H]1C	-2.1	.	.	.	0.6	.	.	.
Clc1ccc(COc2ccccc2-c2ccnc3ncnn23)cc1	-1.0	87.3*	-5.9	-0.1	3.1	-13.1	52.1*	65.2*
CC1CCCN(C(=O)c2cc3c(-c4ccc(Cl)cc4)nn(C)c3s2)C1 (centres undefined)	3.5	82.4*	1.1	-8.4	-0.4	5.5	79.8*	22.7*
COCC(=O)N/N=C/c1ccc(Sc2nc3ccccc3s2)o1	3.1	86.4*	-4.0	1.9	1.7	-1.4	81.0*	21.5*
CCCc1cc(=O)n2[nH]c(-c3ccc(Br)cc3)cc2n1	-1.9	104.0*	-3.0	-1.7	3.0	5.2	110.3*	47.1*
Cc1ccc2c(c1)c1nc3ccccc3nc1n2CCN1CCOCC1	-23.1	19.4	6.7	9.7	7.0	2.6	.	.
C/C(CC(=O)NCc1ccco1)=N\NC(=O)Cc1cccc2ccccc12	3.6	6.2	0.8	-3.9	-2.7	5.2	.	.
COc1ccc(NC(=O)c2c(Cl)nc3ccccn23)cc1	0.3	86.4*	-6.7	-8.8	1.4	1.1	46.8	9.6
Cc1nc(NCCOc2ccccc2)sc1C(=O)Nc1ccccc1	1.4	87.9*	4.8	2.7	1.4	-2.1	144.6*	47.2*
SMILES	SENP1 FRET inh	AHR act	CTSL1 counter	HDAC3 inhib	FXN GAA850 act	M18AAP inhibitor	AHR act cf	PXR counter
CN(C)c1cc(-c2ccc(Br)cc2)oc(=O)c1Cl	2.2	85.2*	0.5	-0.1	-2.1	1.6	70.0*	22.2*
CCOc1ncccc1C(=O)Nc1ccc(S(=O)(=O)N2CC(C)CC(C)C2)cc1 (centres undefined)	-0.3	-0.4	.	-6.0	-2.0	.	.	.
Cc1ccc(C)c(S(=O)(=O)NC(C)C(=O)NCc2ccccn2)c1 (centres undefined)	0.2	0.6	-1.9	-4.1	-1.1	-0.8	.	.
Cc1ccc(C(=O)c2coc3ccc(O)cc23)cc1	2.5	.	.	-2.4	4.1	3.7	.	.
Nc1ccc(Cl)c(-c2nc3ncccc3o2)c1	-3.0	0.2	-3.8	-2.9	-0.3	-4.9	.	.
C/C(=N/NC(=O)CNc1ccc(C)cc1)c1ccc(Br)s1	1.4	82.9*	3.3	0.1	1.7	-2.1	60.8*	15.2*
COc1cc(NC(=O)C/C(C)=N/NC(=O)c2ccccn2)c(OC)cc1Cl	0.6	113.5*	2.7	-3.9	4.1	5.5	70.2*	13.6*
O=C(C1CC=CCC1)N1CCCCCC1 (centres undefined)	0.3	.	.	.	-1.1	.	.	.
CCn1c(=O)cc(OCC(=O)NC2CC2)c2ccccc21	3.4	97.2*	0.8	-3.3	1.9	-9.9	83.7*	24.8*
Cc1cccc(NN=C2c3ccccc3-c3ccccc32)c1	-23.1	87.7*	1.0	-4.9	2.0	6.5	115.4*	21.6*
CCn1c(C)cc(/C=C2/NC(=O)N(Cc3ccccc3F)C2=O)c1C	-32.3	83.6*	2.8	-2.1	3.4	3.5	58.9*	162.3*
Cc1ccccc1-c1nc(-c2ccc(Br)o2)no1	-1.8	102.0*	-1.4	5.1	4.3	9.6	127.0*	49.0*
COc1ccc(NCC(=O)Nc2c(C)cccc2C)cc1S(=O)(=O)N1CCOCC1	-0.5	.	.	.	0.4	.	.	.
CC12CN(C(=S)Nc3ccccc3)CC(C)(CN(C(=S)Nc3ccccc3)C1)C2=O	3.8	-0.9	2.6	1.5	5.4	2.5	.	.
COCCCn1c(=O)c2sccc2n2c(CCCC(=O)NCc3ccc(F)cc3)nnc12	1.2	-0.9	-4.2	-4.9	1.9	0.3	.	.
O=c1[nH]n(-c2ccc(F)cc2)c2ncccc12	1.7	16.9	3.7	-1.1	1.3	2.3	.	.
O=C(COC(=O)Cn1cnc2ccccc21)Nc1ccc(Br)cc1	6.1	.	.	.	0.3	.	.	.
